Reference: ChEMBL document CHEMBL4261567, “Phenylethynyl-substituted Heterocycles Inhibit Cyclin D1 and Induce the Expression of Cyclin-dependent Kinase Inhibitor p21Wif1/Cip1 in Colorectal Cancer Cells” (Medchemcomm, 2018)
The source made the active and inactive calls. The calls are words filed in the database; no cut-off is given here.

Tests used:
[1] = system: LS174T; assay: Antiproliferative activity against human LS174T cells assessed as inhibition of cell proliferation at 10 uM after 4 days by Vi-Cell cell viability analyzer based method relative to control; type: functional; conditions: 96 h
Method in brief: (§1)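 Cells (colon LS174T, HT-29, Caco2; lung epithelial BEAS-2B; fibroblast HEL 299) were kept in RPMI or DMEM with 5% or 10% FBS plus 1% penicillin/streptomycin. 3 × 10^4 cells per well were exposed to DMSO or compound. After 4 days, cell number and viability were counted on a Vi-Cell analyzer. Results are given as percent inhibition of proliferation at the stated concentration.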

[2] = system: LS174T; assay: Antiproliferative activity against human LS174T cells assessed as inhibition of cell proliferation at 1 uM after 4 days by Vi-Cell cell viability analyzer based method relative to control; type: functional; conditions: 96 h; method in brief: as §1
[3] = system: LS174T; assay: Antiproliferative activity against human LS174T cells assessed as inhibition of cell proliferation at 100 nM after 4 days by Vi-Cell cell viability analyzer based method relative to control; type: functional; conditions: 96 h; method in brief: as §1
[4] = system: Caco-2; assay: Antiproliferative activity against human Caco2 cells assessed as inhibition of cell proliferation at 1 uM after 4 days by Vi-Cell cell viability analyzer based method relative to control; type: functional; conditions: Caco-2, 96 h; method in brief: as §1
[5] = Cytotoxicity against human BEAS2B cells assessed as inhibition of cell proliferation at 1 uM after 4 days by Vi-Cell cell viability analyzer based method relative to control; parameters: species or system BEAS-2B; method in brief: as §1
[6] = system: HT-29; assay: Antiproliferative activity against human HT-29 cells assessed as inhibition of cell proliferation at 1 uM after 4 days by Vi-Cell cell viability analyzer based method relative to control; type: functional; conditions: HT-29, 96 h; method in brief: as §1
[7] = Cytotoxicity against human BEAS2B cells assessed as inhibition of cell proliferation at 10 uM after 4 days by Vi-Cell cell viability analyzer based method relative to control; parameters: species or system BEAS-2B; method in brief: as §1
[8] = Cytotoxicity against human HEL299 cells assessed as inhibition of cell proliferation at 1 uM after 4 days by Vi-Cell cell viability analyzer based method relative to control; parameters: species or system HEL 299; method in brief: as §1
[9] = biological target: G1/S-specific cyclin-D1 (Homo sapiens) (UniProt P24385); assay: Inhibition of cyclin D1 in human LS174T cells assessed as induction of p21 waf1/cip1 expression at 300 nM by Western blot analysis; type: cell-based
G1/S-specific cyclin-D1 (Homo sapiens), sequence (P24385 whole entry): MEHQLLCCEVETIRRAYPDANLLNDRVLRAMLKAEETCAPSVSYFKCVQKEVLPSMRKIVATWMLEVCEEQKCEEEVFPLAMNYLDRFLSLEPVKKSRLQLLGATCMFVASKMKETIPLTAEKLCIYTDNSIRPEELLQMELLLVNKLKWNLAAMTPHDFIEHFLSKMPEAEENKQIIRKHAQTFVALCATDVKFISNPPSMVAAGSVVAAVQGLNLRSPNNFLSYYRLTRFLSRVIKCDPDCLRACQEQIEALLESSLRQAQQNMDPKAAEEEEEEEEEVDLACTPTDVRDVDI
Method in brief: (§2)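 LS174T cells were treated at 300 nM. Lysates were western blotted with antibodies to cyclin D1 and p21Wif1/Cip1, using β-tubulin as the loading control.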

[10] = Cytotoxicity against human HEL299 cells assessed as inhibition of cell proliferation at 10 uM after 4 days by Vi-Cell cell viability analyzer based method relative to control; parameters: species or system HEL 299; method in brief: as §1
[11] = system: LS174T; assay: Antiproliferative activity against human LS174T cells assessed as inhibition of cell proliferation at 30 nM after 4 days by Vi-Cell cell viability analyzer based method relative to control; type: functional; conditions: 96 h; method in brief: as §1
[12] = biological target: G1/S-specific cyclin-D1 (Homo sapiens) (UniProt P24385); assay: Inhibition of cyclin D1 in human LS174T cells assessed as reduction in protein level at 300 nM by Western blot analysis; type: cell-based; method in brief: as §2
[13] = system: LS174T; assay: Antiproliferative activity against human LS174T cells assessed as inhibition of cell proliferation after 4 days by Vi-Cell cell viability analyzer based method; type: functional; conditions: 96 h
Method in brief: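 LS174T cells in RPMI or DMEM with 5% or 10% FBS plus 1% penicillin/streptomycin were seeded at 3 × 10^4 cells per well. They were treated with DMSO or a range of compound concentrations, and cell number and viability were counted on a Vi-Cell analyzer after 4 days. IC50 was fitted from the dose-response curve.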

Compound	inhibition at 10 µM [1] [%]	inhibition at 1 µM [2] [%]	inhibition at 0.1 µM [3] [%]	other results
Fc1cccc(F)c1C#Cc1ccc2ncccc2c1	80.1	11		
CN(C)c1ncc(C#Cc2c(F)cccc2F)c2ncccc12	85.2	87.9	59.5	
Fc1cccc(F)c1C#Cc1ccc2nc(Cl)ccc2c1	63.3	21.2		
Fc1cccc(F)c1C#Cc1cnc2ccccc2c1	90.4	41.7	0	
O=C1CCCCN1c1ccc(C#Cc2c(F)cccc2F)cc1	68.1	6.4		
CN(C)c1cnc(C#Cc2c(F)cccc2F)cn1	91.6	22.9		
Fc1cccc(F)c1C#Cc1ccc2cn[nH]c2c1	97	81.5		
Fc1cccc(F)c1C#Cc1cccc2cccnc12	92.7	47.6		
Nc1ncc(C#Cc2c(F)cccc2F)c2ccccc12	93.1	86.2	35.5	
Fc1cccc(F)c1C#Cc1ccc2cncnc2c1	96.3	33.8		
Nc1ccc2ncc(C#Cc3c(F)cccc3F)cc2c1	9.2			
Fc1cccc(F)c1C#Cc1ccc(N2CCOCC2)cc1	32.1	13		
Fc1cccc(F)c1C#Cc1ccc(-n2cccc2)nc1	95.3	80.5	0	
Cn1ncc2cc(C#Cc3c(F)cccc3F)ccc21	94.6	58.4	0	
Fc1cccc(F)c1C#Cc1ccc2[nH]ccc2c1	91.5	52.9		
Fc1cccc(F)c1C#Cc1cnc(Cl)c2ccccc12	94	48.1	0.8	
Fc1cccc(F)c1C#Cc1ccc2c(Cl)ccnc2c1	70.8	23.1		
Fc1cccc(F)c1C#Cc1cccc2ncccc12	94.7	43.1		
Fc1cccc(F)c1C#Cc1ccc2ccccc2n1	93.8	67.3	6.1	
Fc1cccc(F)c1C#Cc1cccc2cnccc12	93.6	64.2		
Fc1cccc(F)c1C#Cc1ccc2cccnc2c1	99.4	90.7	2.9	
Cc1ccc(C)n1-c1ccc(C#Cc2c(F)cccc2F)cc1	78.8	20.9		
Fc1cccc(F)c1C#Cc1cncc2ccccc12	87.9	16.5		
CNc1ncc(C#Cc2c(F)cccc2F)c2ccccc12	98.9	99.8	99.5	inhibition at 1 µM [4]: 58.3%; inhibition at 96 h, 1 µM [5]: 5.8%; inhibition at 1 µM [6]: 76.8%; inhibition at 96 h, 10 µM [7]: 19.2%; inhibition at 96 h, 1 µM [8]: 6.3%; inhibition [9]: Active; inhibition at 96 h, 10 µM [10]: 9.5%; inhibition at 0.03 µM [11]: 94.5%; inhibition [12]: Active; IC50 [13]: 4.2 nM

Compound	inhibition at 10 µM [1] [%]	inhibition at 1 µM [2] [%]	inhibition at 0.1 µM [3] [%]	other results
Cn1ccc2cc(C#Cc3c(F)cccc3F)ccc21	95.2	77.7	3	
Fc1cccc(F)c1C#Cc1nccc2ccccc12	96.7	35.4		
Fc1ccc2ccnc(C#Cc3c(F)cccc3F)c2c1	96.2	71.1	0	
CN(C)c1ccc(C#Cc2c(F)cccc2F)cc1				inhibition [9]: Active; inhibition [12]: Active; IC50 [13]: 25.1 nM
Fc1cccc(F)c1C#Cc1cnc2[nH]ccc2c1	77.9	17.3		
CN1CCN(c2ccc(C#Cc3c(F)cccc3F)cc2)CC1	99.6	19.9		
Fc1cccc(F)c1C#Cc1ccc(-n2cccc2)cc1	96.7	77.5	11	
Fc1cccc(F)c1C#Cc1cnc2ccccc2c1Cl	80.4	51.5	0	
Fc1cccc(F)c1C#Cc1ccc2nccc(Cl)c2c1	89.7	43.8		
Fc1cccc(F)c1C#Cc1cnc2c(F)cccc2c1	89.1	63.6	8.8	
Fc1cccc(F)c1C#Cc1ccc2[nH]ncc2c1	82.9	17.6		
Fc1cccc(F)c1C#Cc1ccc2cnccc2c1	82.4	11.6		
Cn1ncc2ccc(C#Cc3c(F)cccc3F)cc21	98.1	85.9	0	
CN(C)c1ccc2cc(C#Cc3c(F)cccc3F)ccc2n1	38.7	2		
Nc1ccnc2ccc(C#Cc3c(F)cccc3F)cc12	93.9	66.2	0	
Fc1cccc(F)c1C#Cc1cc2ccccc2nc1Cl	85.1	28.4		
CN(C)c1ccc(C#Cc2c(F)cccc2F)cn1	83.6	77.9	0	
CN1CCN(c2ncc(C#Cc3c(F)cccc3F)c3ccccc23)CC1	100	23.2		
Fc1cccc(F)c1C#Cc1cccc2[nH]ncc12	96.2	19.8		
Nc1ccnc2cc(C#Cc3c(F)cccc3F)ccc12	97.7	23.6		
Fc1ccc2cc(C#Cc3c(F)cccc3F)cnc2c1	95.1	69.4	14.8	
CN(C)c1ccc(C#Cc2c(F)cccc2F)nc1	85.2	68.9	15.1	
Fc1cccc(F)c1C#Cc1ccnc2ccccc12	59	15.4		
Fc1cccc(F)c1C#Cc1ccnc2cc(Cl)ccc12	74.3	36		
